# Screens deposited in PubChem BioAssay by Broad Institute.
# Most compounds without a hit are left out; they make up all but 3.7% or so of the library.
# E-sel inducer = E-selectin induction on HUVECs; HUVEC E-selectin immunofluorescence imaging; normalized: neutral wells 0, TNF-alpha wells 100; activation, % at 7.58 µM; 260,000 tested, 0.37% active;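 active means mean E-selectin-positive cell signal at least 10% of the positive control, reached in at least 60% of replicates, without over 20% cell loss; inconclusive means no rule given, readout overlaps actives, possibly toxicity-flagged; inactive means the rest, including those meeting only one limit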
# Target sequence (P16581 whole entry, looked up): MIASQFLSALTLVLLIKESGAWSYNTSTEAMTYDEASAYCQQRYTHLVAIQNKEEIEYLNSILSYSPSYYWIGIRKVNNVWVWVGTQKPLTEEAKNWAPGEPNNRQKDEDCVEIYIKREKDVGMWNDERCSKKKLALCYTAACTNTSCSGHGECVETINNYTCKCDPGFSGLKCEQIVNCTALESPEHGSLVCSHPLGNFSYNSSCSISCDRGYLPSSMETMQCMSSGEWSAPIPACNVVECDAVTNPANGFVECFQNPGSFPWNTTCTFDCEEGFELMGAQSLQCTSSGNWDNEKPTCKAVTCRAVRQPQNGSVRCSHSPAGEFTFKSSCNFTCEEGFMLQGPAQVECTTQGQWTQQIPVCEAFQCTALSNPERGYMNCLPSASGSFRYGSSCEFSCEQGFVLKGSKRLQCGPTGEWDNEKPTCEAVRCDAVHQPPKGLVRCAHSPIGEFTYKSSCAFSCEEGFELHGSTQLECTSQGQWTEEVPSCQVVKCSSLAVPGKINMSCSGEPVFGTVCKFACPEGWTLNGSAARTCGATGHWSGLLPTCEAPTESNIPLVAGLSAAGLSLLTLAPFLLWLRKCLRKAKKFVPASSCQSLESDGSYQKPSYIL
#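 System: HUVEC / Compound: single concentration / Signal: immunofluorescence imaging / Read-out: percent E-selectin-positive cells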
# DENV2 CPE = inhibitors of DENV2 cytopathic effect. AID 651640. DENV2-infected cells, cytopathic effect rescue, plate reader. 350,000 tested, 1.7% active. CPE inhibition, % at 9.99 µM; in the data active means CPE inhibition above about 20%, passing the limit was not always enough; inconclusive means no clear call, values can overlap the other calls; tested in BHK-21 cells;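 further: 0% = median of neutral control wells and 100% = median of positive control wells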
# F508del corr = CFTR F508del correction in bronchial cells | CFBE cells, YFP halide quenching; stimulated with forskolin plus potentiator P3; % fluorescence drop versus neutral controls | activity (quench increase), % at 7.58 µM | 350,000 tested, 0.36% active;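 active means mean added fluorescence quench of at least 8% versus neutral control, with both replicates also reaching 8%; inconclusive means only one of the mean or replicate conditions met; inactive means mean below 8% and not both replicates reaching 8%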;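 further: cells transiently co-express mutant CFTR-F508del with the halide-sensitive YFP; corrector assay measuring rescue of mutant channel to the surface after 24 h compound exposure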
# ERAP1 HTS inh = ERAP1 (human) enzyme inhibition | Q9NZ08 | recombinant ERAP1, Leu-AMC fluorescence, 60 min | inhibition, % at 10.7 µM | 340,000 tested, 0.15% active | AID 652197;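 active means mean replicate inhibition of at least 30%, or all replicates individually reaching that 30% level; inactive means mean below 30% and not every replicate reaching it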;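 further: 0% = neutral control wells and 100% = L-leucinethiol positive control wells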
# FGF22 binding = FGF22 (human) thermal shift binding; activity (Tm shift, normalised), % at 9.99 µM; 340,000 tested, 1.5% active; recombinant FGF22 thermal shift, SYPRO orange fluorescence; percent of sucrose octasulfate shift, DMSO zero; Q9HCT0;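 active means mean Tm shift, scaled 0 neutral to 100 positive control, at about 1.3% or above, every replicate too, limit read from the data; inconclusive means no clear call, values can overlap the other calls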
# * marks the source's active call; other numbers are inactive results; ? = inconclusive; / = no result given.
SMILES,E-sel inducer,DENV2 CPE,F508del corr,ERAP1 HTS inh,FGF22 binding
CC1CC(C)CN(C(=O)COC(=O)Cc2ccc(Br)cc2)C1 (stereo unspecified),/,2,0,-1,0
CCN1C(=O)C(CC(=O)Nc2ccc(OC)cc2)N(Cc2ccc(OC)c(OC)c2)C1=S (stereo unspecified),0,-4,-2,/,/
CCC(=O)N1CC2(C1)CN(C(=O)CC)[C@@H](CO)c1[nH]c3cc(OC)ccc3c12,0,1,1,-3,0
CCOc1ccc(S(=O)(=O)NCc2ccccn2)cc1NC(=O)c1ccccc1,/,13,6,4,0
COc1ccc(S(=O)(=O)N2CC[C@@H]3[C@@H](CO)Nc4ccc(-c5cccc(C#N)c5)cc4[C@@H]32)cc1,-1,-7,13*,-1,0
CCOCCCNC(=O)/C(C#N)=C/c1cc(C)c(O)c(C)c1,4,0,3,1,43*
O=C(O)C1C=CC(C(=O)O)c2ccccc21 (stereo unspecified),1,1,2,1,44*
Cc1cc2oc(=O)cc(CN3CCCC3)c2cc1C,0,6,-3,-1,0
Cc1ccc(S(=O)(=O)N(C)C[C@H]2Oc3ccc(N(C)C)cc3C(=O)N([C@@H](C)CO)C[C@@H]2C)cc1,47*,3,-3,0,0
COC(=O)C1(CC2CC(c3ccncc3)=NO2)CCN(C(=O)OC(C)(C)C)CC1 (stereo unspecified),0,37*,-1,-2,0
COc1ccc(S(=O)(=O)N(C)C[C@H]2Oc3c(NC(=O)Nc4ccc(C(F)(F)F)cc4)cccc3C(=O)N([C@H](C)CO)C[C@@H]2C)cc1,/,21*,1,-2,-1
CCC(=O)N1C[C@H](C)[C@@H](OC)CN(C)C(=O)c2ccc(NC(=O)C3CC3)cc2OC[C@@H]1C,0,40*,-1,2,/
C[C@H](CO)N1C[C@H](C)[C@H](CN(C)C)Oc2c(NC(=O)c3cnccn3)cccc2C1=O,/,8,0,-3,0
COc1ccc(NC(=O)N(C)C[C@@H]2Oc3c(NC(=O)NC4CCCCC4)cccc3C(=O)N([C@H](C)CO)C[C@@H]2C)cc1,0,1,2,3,0
C=CCN=c1scc(-c2ccc3c(c2)NC(=O)CO3)n1/N=C(\C)c1ccccn1,-2,-3,8.7*,-1,0
NC(=O)CC(NC(=O)Cc1ccc(Br)cc1)c1ccc(NCC2CC2)c([N+](=O)[O-])c1 (stereo unspecified),0,/,2,0,0
Cc1ccc(NC(=O)c2ccc3c(c2)CCN3S(C)(=O)=O)cc1,/,30*,/,-11,0
CO[C@@H](CN(C)S(=O)(=O)c1cn(C)cn1)[C@@H](C)CN(C(=O)Nc1ccc(F)cc1)[C@@H](C)CO,0,23*,0,-2,0
CCCc1cc(=O)oc2c(C)c(OC3CCCCC3=O)ccc12 (stereo unspecified),1,26*,-1,2,0
O=C(CN1CCOCC1)N1CC[C@@H]2[C@@H](CO)Nc3ccc(-c4ccccc4)cc3[C@@H]21,0,/,-2,/,/
O=C(NCC[C@@H]1CC[C@H](NC(=O)c2cnccn2)[C@@H](CO)O1)Nc1ccc(F)cc1,0,8,4,1,0
COc1cccc(C(=O)NCC(=O)N/N=C/c2cccc(OC(=O)c3ccc([N+](=O)[O-])cc3)c2)c1,/,-1,2,-3,43*
CCOC(=O)[C@@H](CCc1ccccc1)N[C@H](C)C(=O)N1[C@H](C(=O)O)C[C@@H]2CCC[C@@H]21,0,0,-2,2,0
CCCNC(=O)c1onc(CSc2ccc(F)c(F)c2)c1C(=O)NCCC,1,-16,-1,4,36*
COc1ccccc1S(=O)(=O)Cc1ccc(C(=O)N2CCN(c3ccc(C)cc3)C(C)C2)o1 (stereo unspecified),0,0,1,5,0
SMILES,E-sel inducer,DENV2 CPE,F508del corr,ERAP1 HTS inh,FGF22 binding
C/C(=N/NC(=O)CSc1nc2ccccc2n1C)c1ccncc1,6,0,2,1,43*
CC1=NOC(=O)/C1=C\c1ccc(-c2ccc(Br)cc2)o1,-5,-9,-5,1,/
S=C1NCN(Cc2ccccc2)CN1,/,6,-1,-2,0
COc1ccccc1CNC(=O)C(=O)Nc1ccc(C(=O)N2CCC(C)CC2)cc1,/,65*,-3,-5,0
C[C@H](CO)N1C[C@H](C)[C@@H](CN(C)Cc2ccc(C(F)(F)F)cc2)Oc2c(NC(=O)Nc3ccc(F)cc3)cccc2C1=O,0,69*,1,0,0
O=c1cnnc(N/N=C/C2CC=CCC2)[nH]1 (stereo unspecified),/,/,-1,5,44*
C[C@@H]1CN([C@@H](C)CO)C(=O)c2cc(C#CC3CC3)cnc2O[C@@H]1CN(C)C(=O)C1CCCCC1,20,/,-2,/,/
CN(CCc1ccccn1)C(=O)CCC1CCCN(C(=O)c2cccc(N(C)C)c2)C1 (stereo unspecified),/,35*,3,1,0
Cc1cc(C(=O)N/N=C2\CC(=O)CC(C)(C)C2)c2ccccc2n1,/,12,1,-3,43*
CCN(C[C@@H]1[C@@H](c2ccccc2)[C@H](CO)N1S(C)(=O)=O)C(=O)C1CC1,1,10,-1,-2,0
C[C@@H]1CN([C@H](C)CO)C(=O)c2cc(NC(=O)c3ccncc3)ccc2O[C@@H](C)CCCCO[C@H]1CN(C)Cc1ccc(Cl)c(Cl)c1,0,85*,1,-2,0
CCOC(=O)Cn1c(=O)oc2cc(S(=O)(=O)N3CCCc4ccccc43)ccc21,?,-4,-1,5,0
